Measured values as given in publication PMC11070865 (Heliyon, 2024).
In brackets after ≈: the same amount, converted by molar mass. Read-outs that look alike come from different tables or passages of the source.

What was measured:
[1] = tested on: MCF-7 breast cancer cell line; settings: MF from Lisotrigona furua propolis; cited from earlier work
[2] = tested on: CASP7; experiment: RT-qPCR transcript expression, CASP7; format: cell-based; settings: KATO-III, MF 30 μg/mL or doxorubicin 1.14 μg/mL
[3] = tested on: NFkB; experiment: RT-qPCR transcript expression, NFkB; format: cell-based; settings: KATO-III, MF 30 μg/mL or doxorubicin 1.14 μg/mL
[4] = tested on: CTSB; experiment: RT-qPCR transcript expression, CTSB; format: cell-based; settings: KATO-III, MF 30 μg/mL
[5] = tested on: BCL-2; experiment: RT-qPCR transcript expression, BCL-2; format: cell-based; settings: KATO-III, 48 h (doxorubicin: from 48 h onwards); MF 30 μg/mL or doxorubicin 1.14 μg/mL
[6] = tested on: KATO-III cells; experiment: Cell cycle arrest analysis, PI flow cytometry; format: cell-based; settings: MF 7.5, 15 and 30 μg/mL, from 24 h exposure onwards, P < 0.01
Method in brief: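 KATO-III cells at 5 × 10⁵ per well in 6-well plates were exposed to test compound (0, 7.5, 15 and 30 μg/mL final) or 1 % (v/v) DMSO for 24, 48 and 72 h (37 °C, 5 % CO₂). Cells were trypsinized and washed in cold PBS, then fixed in 70 % ethanol on ice for 30 min. They were treated with RNase A (100 μg/mL, 30 min, 37 °C) and stained with PI (50 μg/mL). Flow cytometry recorded 10,000 events per sample, in triplicate.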

[7] = tested on: KATO-III cells; experiment: Cell imaging; format: cell-based
Method in brief: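 KATO-III cells at 5 × 10⁵ per well in 6-well plates were left for 16 h, then given test compound (7.5, 15 or 30 μg/mL), doxorubicin (1.14 μg/mL) or 1 % (v/v) DMSO for 24, 48 and 72 h. Culture was at 37 °C, 5 % CO₂, humidified. Morphology was viewed by light microscopy with camera imaging at 100× and 200×.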

[8] = tested on: CASP3; experiment: RT-qPCR transcript expression, CASP3; format: cell-based; settings: KATO-III, MF 30 μg/mL or doxorubicin 1.14 μg/mL
[9] = tested on: COX2; experiment: RT-qPCR transcript expression, COX2; format: cell-based; settings: KATO-III, MF 30 μg/mL or doxorubicin 1.14 μg/mL
[10] = tested on: WI-38 normal lung fibroblast cell line; experiment: Cell viability by MTT assay, WI-38; format: cell-based; settings: Homo sapiens, read-out: IC50 on WI-38
[11] = tested on: KATO-III cell line; experiment: Cell viability by MTT assay, KATO-III; format: cell-based; settings: for IC50: Homo sapiens, KATO III, read-out: IC50 on KATO-III
[12] = tested on: KATO-III cells; experiment: Programmed cell death, annexin V/PI flow cytometry; format: cell-based; settings: for Q2 late apoptotic cells (annexin V+ PI+): 72 h
[13] = tested on: LU-1 lung cancer cell line; settings: MF from Lisotrigona furua propolis; cited from earlier work
[14] = tested on: Caco-2, KB, SK-MEL-28 and HN30 cancer cells; settings: SK-MEL-28, HN30; cited from earlier work
[15] = tested on: NCI-N87 gastric cancer cells; settings: at 200 μg/mL; cited from earlier work
[16] = tested on: human gastric adenocarcinoma cell line (AGS cells); settings: read-out: IC50 against AGS cells; cited from earlier work

Row | SMILES | CASP7 transcript expression level vs control ([2]; 48 h) | CASP7 transcript expression level vs control ([2]; 72 h) | NFkB transcript expression level vs control ([3]; 24 h) | BCL-2 transcript expression level vs control [5] | CASP3 transcript expression level vs control ([8]; 48 h) | CASP3 transcript expression level vs control ([8]; 72 h) | COX2 transcript expression level vs control ([9]; 24 h) | IC50 ([10]; WI-38, 24 h) [µg/mL] | IC50 ([10]; WI-38, 48 h) [µg/mL] | IC50 ([10]; WI-38, 72 h) [µg/mL] | IC50 ([11]; 24 h) [µg/mL] | IC50 ([11]; 48 h) [µg/mL] | IC50 ([11]; 72 h) [µg/mL] | migration of cancer cells [14] | other results
1 | C/C(=C\CC[C@@H](C)[C@H]1CC[C@@]2(C)[C@@H]3CC[C@H]4C(C)(C)[C@@H](O)CC[C@@]45C[C@@]35CC[C@]12C)C(=O)O [Compound 2, mangiferolic acid] | significant upregulation | increased in gene expression compared to control cells | upregulated with significant increased | remained the same as in control cells | significant upregulation | increased in gene expression compared to control cells | upregulated | 22 (≈ 48.3 µM) | 13.7 (≈ 29.9 µM) | 11.6 (≈ 25.4 µM) | 16 (≈ 35.1 µM) | 12 (≈ 26.2 µM) | 4.78 (≈ 10.5 µM) |  | IC50 against MCF-7 [1]: 62.85 µg/mL (≈ 138 µM); NFkB transcript expression level vs control ([3]; 48 h): significant upregulation; NFkB transcript expression level vs control ([3]; 72 h): increased in gene expression compared to control cells; CTSB transcript expression level vs control ([4]; 48 h): significant upregulation; CTSB transcript expression level vs control ([4]; 72 h): only a slight increase compared to control cells; cell cycle arrest [6]: induced detectable levels of cell cycle arrest at the sub-G1 phase and S phase population; morphology of KATO-III cells ([7]; 15 μg/mL, 24 and 48 h): No significant change in the morphology; morphology of KATO-III cells ([7]; 30 μg/mL, 48 h, 100× magnification): lower density of cells; COX2 transcript expression level vs control ([9]; 48 h): significant upregulation; COX2 transcript expression level vs control ([9]; 72 h): increased in gene expression compared to control cells; Q2 late apoptotic cells (annexin V+ PI+) ([12]; MF 15 μg/mL, listed as MF): slightly increased level of apoptotic cells; IC50 against LU-1 [13]: 13.33 µg/mL (≈ 29.2 µM)
2 | COc1cccc2c1C(=O)c1c(O)c3c(c(O)c1C2=O)C[C@@](O)(C(=O)CO)C[C@@H]3O[C@H]1C[C@H](N)[C@H](O)[C@H](C)O1 [Doxorubicin, doxorubicin, reference compound] | significantly up-regulated | significantly up-regulated | no significant difference | slightly decreased (but not significant) | significantly up-regulated | significantly up-regulated | no significant difference | 0.78 (≈ 1.44 µM) | 0.09 (≈ 0.166 µM) | 0.02 (≈ 0.0368 µM) | 1.55 (≈ 2.85 µM) | 1.43 (≈ 2.63 µM) | 0.56 (≈ 1.03 µM) |  | CASP7 transcript expression level vs control ([2]; 24 h): slightly increase; morphology of KATO-III cells ([7]; 1.14 μg/mL, 72 h): clear loss of cell density; morphology of KATO-III cells ([7]; 1.14 μg/mL, after 48 h): cell shrinkage and blebbing; fold higher cytotoxicity than compounds 1 and 2 ([11]; both cancer and normal cell lines): > 5 fold; Q1 early apoptotic cells (annexin V+ PI−) ([12]; doxorubicin 1.14 μg/mL, 48 h): significantly enhanced level of early apoptosis; Q2 late apoptotic cells (annexin V+ PI+) ([12]; doxorubicin 1.14 μg/mL): significantly higher compared to the control (P < 0.01)
3 | COc1c(O)cc2oc3cc(O)c(CC=C(C)C)c(O)c3c(=O)c2c1CC=C(C)C [alpha-mangostin] |  |  |  |  |  |  |  |  |  |  |  |  |  | inhibited the migration | 
4 | CC(C)=CCc1c(O)cc2oc3cc(O)c(O)c(CC=C(C)C)c3c(=O)c2c1O [gamma-mangostin] |  |  |  |  |  |  |  |  |  |  |  |  |  | inhibited the migration | 
5 | O=C1C[C@@H](c2ccccc2)Oc2cc(O)cc(O)c21 [pinocembrin] |  |  |  |  |  |  |  |  |  |  |  |  |  |  | cytotoxic activity [15]: 72.5%
6 | O=c1c(O)c(-c2ccc(O)c(O)c2)oc2cc(O)cc(O)c12 [quercetin] |  |  |  |  |  |  |  |  |  |  |  |  |  |  | IC50 [16]: 160 µM
